Results: ChEMBL document CHEMBL3112520, “Synthesis and biological evaluation of 2,5-di(7-indolyl)-1,3,4-oxadiazoles, and 2- and 7-indolyl 2-(1,3,4-thiadiazolyl)ketones as antimicrobials” (Bioorg Med Chem, 2014)
Activity calls are given as the source filed them. No cut-off for these calls is given here.

How the values were obtained:
[1] = Solubility of the compound; type: physicochemical
Escherichia coli = test: Antibacterial activity against Escherichia coli DH5[alpha] assessed as growth inhibition at late exponential phase at 200 uM after 16 hrs; type: functional; details: for inhibition of growth at 200 µM: read-out: GI
How it was run: (§1)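 Compounds were made up as 50 mM DMSO stocks and diluted in LB medium to 200 µM. Cultures were grown at 37 °C with 600 rpm shaking. OD600 was read every 10 min for 16 h, with LB as the blank. Samples were run in triplicate, and growth curves were compared with cells given equal amounts of DMSO.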

Bacillus subtilis = test: Antibacterial activity against Bacillus subtilis 168 assessed as growth inhibition at late exponential phase at 200 uM after 16 hrs; type: functional; details: for inhibition of growth at 200 µM: subsp. subtilis str. 168, 16 h, read-out: GI; for growth inhibition (GI): subsp. subtilis str. 168; how it was run: as §1
[2] = Inhibition of RNA polymerase-sigma factor (unknown origin) interaction at 15 uM after 1 hr by ELISA
How it was run: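 ELISA: purified full-length σA (250 nM in PBS) was coated overnight at 4 °C, then blocked with 1% (w/v) BSA in PBS at room temperature. After PBS/Tween-20 washes, rabbit anti-GST (1:2000) and then HRP goat anti-rabbit (1:2000) were each applied for 1 h at room temperature. TMB substrate was added, shaken for 6 min at room temperature, and absorbance read at 600 nm.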

Row | solubility [1] | inhibition [2] | SMILES | growth inhibition (GI) (Escherichia coli) | inhibition of growth at 200 µM (Bacillus subtilis) | growth inhibition (GI) (Bacillus subtilis) | inhibition of growth at 200 µM (Escherichia coli)
1 | ND(Insoluble) |  | COc1cc(OC)c2c(-c3ccccc3)c(-c3ccccc3)[nH]c2c1-c1nnc(-c2nnc(-c3c(OC)cc(OC)c4c(-c5ccccc5)c(-c5ccccc5)[nH]c34)o2)o1 |  |  |  | 
2 | ND(Insoluble) |  | COc1cc(OC)c2c(-c3ccccc3)c(-c3ccccc3)[nH]c2c1C(=O)NNC(=O)C(=O)NNC(=O)c1c(OC)cc(OC)c2c(-c3ccccc3)c(-c3ccccc3)[nH]c12 |  |  |  | 
3 |  | 62.6% | COc1cc(OC)c2c(-c3ccc(Cl)cc3)c[nH]c2c1C(=O)NNC(=O)c1c(OC)cc(OC)c2c(-c3ccc(Cl)cc3)c[nH]c12 | inactive | 29.8% |  | 
4 |  | 17.8% | COc1cc(OC)c2c(-c3ccc(Cl)cc3)c[nH]c2c1-c1nnc(-c2c(OC)cc(OC)c3c(-c4ccc(Cl)cc4)c[nH]c23)o1 | inactive |  | inactive | 
5 |  | 39.5% | COc1cc(OC)c2c(-c3ccc(Br)cc3)c[nH]c2c1C(=O)NNC(=O)c1c(OC)cc(OC)c2c(-c3ccc(Br)cc3)c[nH]c12 |  | 14.3% |  | 37.4%
6 | ND(Insoluble) |  | COc1cc(OC)c2c(-c3ccccc3)c(-c3ccccc3)[nH]c2c1C(=O)C(=O)NNC(=O)C(=O)c1c(OC)cc(OC)c2c(-c3ccccc3)c(-c3ccccc3)[nH]c12 |  |  |  | 
7 |  | 17.2% | COc1cc(OC)c2c(-c3ccc(Cl)cc3)c(C(=O)c3nnc(N(C)C)s3)[nH]c2c1 |  |  | inactive | 10.6%
8 |  | 20.8% | COc1cc(OC)c2c(-c3ccc(Br)cc3)c(C(=O)C(=O)NNC(=S)N(C)C)[nH]c2c1 |  | 69.9% |  | 70%
9 | ND(Insoluble) |  | COc1cc(OC)c2c(-c3ccccc3)c(-c3ccccc3)[nH]c2c1-c1nnc(-c2c(OC)cc(OC)c3c(-c4ccccc4)c(-c4ccccc4)[nH]c23)o1 |  |  |  | 
10 |  | 20.4% | COc1cc(OC)c2c(-c3ccc(Cl)cc3)c(C(=O)C(=O)NNC(=S)N(C)C)[nH]c2c1 |  | 32.5% |  | 47%
11 |  | 19% | COc1cc(OC)c2c(-c3ccc(Br)cc3)c(C(=O)c3nnc(N(C)C)s3)[nH]c2c1 |  |  | inactive | 16.8%
12 |  | 16.8% | COc1cc(OC)c2c(-c3ccc(Br)cc3)c[nH]c2c1-c1nnc(-c2c(OC)cc(OC)c3c(-c4ccc(Br)cc4)c[nH]c23)o1 | inactive |  | inactive | 
13 | ND(Insoluble) |  | COc1cc(OC)c2c(-c3ccccc3)c(-c3ccccc3)[nH]c2c1C(=O)NNC(=O)c1c(OC)cc(OC)c2c(-c3ccccc3)c(-c3ccccc3)[nH]c12 |  |  |  | 
